SMILES strings stand for the structures.

Assay [1] has as its system Escherichia coli. Description: Antibacterial activity against Escherichia coli ATTC 25922 at 1 mg/ml after 24 hrs by well-diffusion method. The class given is functional. The conditions noted are these: ATTC 25922, 24 h, read-out: DIZ. The method, boiled down:
(§1)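 Agar well diffusion. About 1 cm3 of a 24 h infusion-broth culture (10^6 cfu cm-3) was mixed in plates with 15 cm3 molten nutrient agar held at 45°C. Once the agar set, 6 mm wells were punched and filled with compound solution (1 mg ml-1 in DMSO). Plates were incubated 24 h at 37°C, and the inhibition-zone diameter was measured. Ciprofloxacin and sulphamethoxazole were the standards.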
Background: A growth-free zone around the sample is the usual read-out of agar diffusion tests.

For assay [2], the system named is Klebsiella pneumoniae. Description: Antibacterial activity against Klebsiella pneumoniae ATCC 10031 at 1 mg/ml after 24 hrs by well-diffusion method. Format: functional. The note with it: ATCC 10031, 24 h, read-out: DIZ.
Assay [3] concerns Bacillus cereus. Put plainly: Antibacterial activity against Bacillus cereus ATTC 10702 at 1 mg/ml after 24 hrs by well-diffusion method. The conditions noted are these: ATTC 10702, 24 h, read-out: DIZ. The class given is functional. The method, boiled down: as §1
The test system of assay [4] is Salmonella typhimurium. Put plainly: Antibacterial activity against Salmonella Typhimurium ATTC 23564 at 1 mg/ml after 24 hrs by well-diffusion method. The conditions noted are these: Salmonella enterica, ATTC 23564, 24 h; read-out: DIZ. Format: functional, Salmonella enterica subsp. enterica serovar Typhimurium.

For the compound `O=C(N/N=C/c1ccccc1)c1ccc(C(=O)N/N=C/c2ccccc2)cc1`, the zone of inhibition at 1000 µg/mL in assay [1] stood at 6 mm; in assay [2] it was 5 mm; in assay [3], 4 mm; in assay [4], 4 mm.
`O=C(NN1C(=O)CSC1c1ccccc1)c1ccc(C(=O)NN2C(=O)CSC2c2ccccc2)cc1` (stereo not given): the zone of inhibition at 1000 µg/mL in assay [1] worked out at 8 mm; in assay [2], 6 mm; in assay [3] it was 8 mm; in assay [4] it was 7 mm.
As to `c1ccc(-c2nnc(-c3ccc(-c4nnc(-c5ccccc5)o4)cc3)o2)cc1`, the zone of inhibition at 1000 µg/mL in assay [1] was 8 mm; in assay [2], 7 mm; in assay [3] it was 8 mm; in assay [4] it was 7 mm.
Take `COc1ccc(/C=N/NC(=O)c2ccc(C(=O)N/N=C/c3ccc(OC)cc3)cc2)cc1`: the zone of inhibition at 1000 µg/mL in assay [1] came to 6 mm; in assay [2], 6 mm; in assay [3] it was 6 mm; in assay [4], 4 mm.
In the case of `O=[N+]([O-])c1ccc(-c2nn3c(-c4ccc(-c5nnc6sc(-c7ccc([N+](=O)[O-])cc7)nn56)cc4)nnc3s2)cc1`, the zone of inhibition at 1000 µg/mL in assay [1], in assay [2], in assay [3] and in assay [4] was 5 mm each time.
With `O=C(N/N=C/c1ccccc1Br)c1ccc(C(=O)N/N=C/c2ccccc2Br)cc1`, the zone of inhibition at 1000 µg/mL came out at 6 mm in assay [1], 5 mm in assay [2], 5 mm in assay [3] and 6 mm in assay [4].
On to `O=C(N/N=C/c1ccccc1Cl)c1ccc(C(=O)N/N=C/c2ccccc2Cl)cc1`, for which the zone of inhibition at 1000 µg/mL was found to be 5 mm in assay [1], 6 mm in assay [2], 8 mm in assay [3] and 7 mm in assay [4].
On to `O=C(NN1C(=O)CSC1c1ccccc1Br)c1ccc(C(=O)NN2C(=O)CSC2c2ccccc2Br)cc1` (stereo not given), for which the zone of inhibition at 1000 µg/mL in assay [1] amounted to 7 mm; in assay [2], 7 mm; in assay [3] it was 7 mm; in assay [4], 6 mm.
Regarding `Clc1ccc(-c2nnc(-c3ccc(-c4nnc(-c5ccc(Cl)cc5)o4)cc3)o2)cc1`, the zone of inhibition at 1000 µg/mL amounted to 8 mm in assay [1], 4 mm in assay [2], 8 mm in assay [3] and 6 mm in assay [4].
For the compound `O=C(N/N=C/c1ccc(O)cc1)c1ccc(C(=O)N/N=C/c2ccc(O)cc2)cc1`, the zone of inhibition at 1000 µg/mL amounted to 5 mm in assay [1], 5 mm in assay [2], 6 mm in assay [3] and 5 mm in assay [4].
As to `Nn1c(S)nnc1-c1ccc(-c2nnc(S)n2N)cc1`, the zone of inhibition at 1000 µg/mL in assay [1] was found to be 7 mm; in assay [2], 6 mm; in assay [3], 5 mm; in assay [4] it was 6 mm.
As to `Clc1ccccc1-c1nn2c(-c3ccc(-c4nnc5sc(-c6ccccc6Cl)nn45)cc3)nnc2s1`, the zone of inhibition at 1000 µg/mL in assay [1] stood at 6 mm; in assay [2] it was 6 mm; in assay [3], 7 mm; in assay [4] it was 6 mm.
On to `Oc1ccc(-c2nnc(-c3ccc(-c4nnc(-c5ccc(O)cc5)o4)cc3)o2)cc1`, for which the zone of inhibition at 1000 µg/mL in assay [1] was 6 mm; in assay [2], 6 mm; in assay [3] it was 5 mm; in assay [4], 4 mm.
`COc1ccc(-c2nnc(-c3ccc(-c4nnc(-c5ccc(OC)cc5)o4)cc3)o2)cc1`: the zone of inhibition at 1000 µg/mL in assay [1] was found to be 7 mm; in assay [2], 5 mm; in assay [3], 6 mm; in assay [4] it was 4 mm.
`O=C(NN1C(=O)CSC1c1ccccc1Cl)c1ccc(C(=O)NN2C(=O)CSC2c2ccccc2Cl)cc1` (stereo not given): the zone of inhibition at 1000 µg/mL in assay [1] amounted to 7 mm; in assay [2], 6 mm; in assay [3], 6 mm; in assay [4] it was 6 mm.
Take `Nc1ccc(-c2nnc(-c3ccc(-c4nnc(-c5ccc(N)cc5)o4)cc3)o2)cc1`: the zone of inhibition at 1000 µg/mL in assay [1] was 6 mm; in assay [2] it was 5 mm; in assay [3], 6 mm; in assay [4] it was 5 mm.
Consider `O=[N+]([O-])c1ccc(-c2nnc(-c3ccc(-c4nnc(-c5ccc([N+](=O)[O-])cc5)o4)cc3)o2)cc1`, for which the zone of inhibition at 1000 µg/mL in assay [1] is 9 mm; in assay [2], 8 mm; in assay [3], 9 mm; in assay [4] it was 8 mm.
For the compound `O=C(O)c1cn(C2CC2)c2cc(N3CCNCC3)c(F)cc2c1=O` [CIPROFLOXACIN], the zone of inhibition at 1000 µg/mL in assay [2] was determined as 21 mm; in assay [3], 18 mm; in assay [4] it was 23 mm.
As to `Cc1cc(NS(=O)(=O)c2ccc(N)cc2)no1` [SULFAMETHOXAZOLE], the zone of inhibition at 1000 µg/mL worked out at 12 mm in assay [1], 10 mm in assay [2], 10 mm in assay [3] and 11 mm in assay [4].

The values are drawn from ChEMBL document CHEMBL1154788, “Synthesis and antibacterial activity of some novel bis-1,2,4-triazolo[3,4-b]-1,3,4-thiadiazoles and bis-4-thiazolidinone derivatives from terephthalic dihydrazide” (2009).
